Many of the other results were omitted from the sample, so hits are more common in it than they were.
PTEN del growth = growth suppressors of cells with PTEN tumor suppressor deletion; AID 827; viability, % at 10 µM; actives 1.2% (n = 140,000); HCT116 PTEN-null viability, CellTiter-Glo, 60 h; hits give low values;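 active means viability at or below a set limit, 4 SD under the median of all tested compounds, cut at about 3.7% in these data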;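 further: PTEN knockout HCT116 line with beta catenin targeted HCT116 as companion control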
Lung fibro prol = blocks proliferation of human lung fibroblasts | LL 47 human lung fibroblast viability, ATP luminescence; hits give low values | viability, % at 10 µM | actives 1.1% (n = 85,000) | AID 719;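 active means viability at or below 50% in the single dose screen; inactive means viability above 50%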;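 further: compound exposure lasted 72 h before the ATP readout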
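Material: Human LL 47 lung fibroblast cells | Input: 1,150 cells/well | Buffer or medium: IMEM plus 15% FBS | Compound dosing: 0.1% DMSO in all compound wells | Times: Overnight cell rest, 72 h compound treatment at 37 °C | Signal: CellTiter-Glo luminescence measuring cellular ATP | Measure: % viability versus median cells-only luminescence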
bCat KO growth = beta-catenin-lacking colon tumor cell growth suppression. HCT116 beta-catenin knockout viability, CellTiter-Glo, 60 h; hits give low values. actives 1.5% (n = 140,000). viability, % at 10 µM;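 active means viability at or under a set limit, the compound median less 4 SD, cut at about 6% in these data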
H69AR growth 86K = growth inhibitors of human H69AR lung tumor cells; H69AR lung tumor viability, ATP luminescence, 72 h; hits give low values; viability, % at 10 µM; actives 6% (n = 85,000);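 active means viability at or below 40%; inactive means viability above 40%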;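 further: multidrug resistant small cell line overexpressing MRP-1 efflux transporter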
HUVEC prolif 384 = blocks proliferation of human endothelial cells | HUVEC proliferation, CellTiter-Glo luminescence, 72 h; hits give low values | actives 1.1% (n = 86,000) | viability, % at 10 µM (by protocol);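 active means viability at or below 30%; inactive means viability above 30%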
Of the large screens only hits and unclear results are named; the others gave an inactive call.

COc1cc(OC)nc(-n2ncc(Br)c(Br)c2=O)n1	PTEN del growth 1.4, bCat KO growth 1.6 (no result: Lung fibro prol, H69AR growth 86K, HUVEC prolif 384)
CCOC(=O)c1cnc(SCC(=O)Nc2cc(C(F)(F)F)ccc2N2CCOCC2)nc1N	H69AR growth 86K 36
Cc1ccc(S(=O)(=O)Nc2ccc(-c3csc(-c4ccccc4)n3)cc2)cc1	PTEN del growth 2.4, bCat KO growth 2.7 (no result: Lung fibro prol, H69AR growth 86K, HUVEC prolif 384)
Cc1ccc(C)c(Cn2c(=O)n(CCC(=O)NCc3ccco3)c(=O)c3ccccc32)c1	none
CCCNC(=O)CSc1nc(-c2cccs2)cc(C(F)(F)F)n1	none
O=C(CSc1nnc(-c2ccccc2)c(-c2ccccc2)n1)NCc1ccco1	H69AR growth 86K 20
Cc1sc(NC(=O)CSc2nnc(COc3ccc(Cl)cc3)n2C)c(C#N)c1C	H69AR growth 86K 31
Cc1ccc(C2NC(=O)c3ccccc3N2)s1 (centres undefined)	H69AR growth 86K 31.6
CCc1ccc(N2CC(C(=O)OCC(=O)Nc3cc(C)on3)CC2=O)cc1 (centres undefined)	H69AR growth 86K 37 (no result: Lung fibro prol)
CC(=O)NC(O)C(=O)c1ccco1 (centres undefined)	none
Cc1ccc(Nc2ncnc3c2oc2ccccc23)cc1	none
COc1ccc(-c2c[n+]3c(n2-c2ccccc2)CCCCC3)cc1	none (no result: Lung fibro prol, H69AR growth 86K, HUVEC prolif 384)
COc1cccc(-c2nc(NC(C)(C)C)c3ccccc3n2)c1O	H69AR growth 86K 33
COc1cc(/C=C/C(=O)CC(=O)/C=C/c2ccc(O)c(OC)c2)ccc1O	Lung fibro prol 21, H69AR growth 86K 4.3, HUVEC prolif 384 22
c1ccc2c(CSCCc3ccncc3)cccc2c1	H69AR growth 86K 34
O=C(c1cnn(-c2nc3ccccc3s2)c1)c1ccccc1O	none (no result: Lung fibro prol, H69AR growth 86K, HUVEC prolif 384)
CC1=C(C(=O)Nc2ccccc2)C(c2ccc(C)o2)n2c(s/c(=C\c3ccco3)c2=O)=N1 (centres undefined)	H69AR growth 86K 3.5
Cc1cc2nc(-c3ccc(SCC(=O)N4CCN(C(=O)c5ccco5)CC4)nc3)[nH]c2cc1C	H69AR growth 86K 12
N=c1c2c(-c3ccccc3)c(-c3ccccc3)n(Cc3ccco3)c2ncn1CCCn1ccnc1	PTEN del growth 2.1, bCat KO growth 2.2 (no result: Lung fibro prol, H69AR growth 86K, HUVEC prolif 384)
Cc1ccc(-c2cc(-c3ccc(Cl)cc3)c(C#N)c(N)n2)o1	H69AR growth 86K 7.1
CCn1c(SCC(=O)OCC(=O)N2c3ccccc3NC(=O)C2(C)C)nnc1-c1ccco1	none
CCCCOCCCNS(=O)(=O)c1ccccc1	none
Cc1cc([N+](=O)[O-])ccc1NC(=S)NC(=O)C(c1ccccc1)c1ccccc1	H69AR growth 86K 32
CCOc1ccccc1NC(=O)CSc1nnnn1-c1ccc(C(=O)OC)cc1	none
CCC(=O)n1nc(-c2ccc(OC)cc2)nc1SC	none
CCOC(=O)Cn1c(=O)oc2cc(S(=O)(=O)Nc3cccc(C)c3)ccc21	bCat KO growth 5.2
O=C(NCc1cccs1)c1cccnc1Cl	none (no result: Lung fibro prol, H69AR growth 86K, HUVEC prolif 384)
Cc1ccc(C)c(Cn2c(=O)n(CCCC(=O)NCc3ccco3)c(=O)c3ccccc32)c1	H69AR growth 86K 36.0
Cc1ccc(C)c(NC(=O)C(Sc2nc3ccccc3c(=O)n2CC(C)C)c2ccccc2)c1 (centres undefined)	none (no result: Lung fibro prol, H69AR growth 86K, HUVEC prolif 384)
CC(=O)Oc1c(C)cc(Cl)cc1C(=O)Nc1ccc([N+](=O)[O-])cc1Cl	PTEN del growth 1.8, bCat KO growth 1.1 (no result: Lung fibro prol, H69AR growth 86K, HUVEC prolif 384)
Cc1nc2ccccn2c(=O)c1CCN1CCC(C(=O)c2ccc(F)cc2)CC1	none
NC(=S)N/N=C\c1ccc(-c2cccc(Cl)c2Cl)o1	HUVEC prolif 384 22
C=CCn1c(-c2cccc(OC)c2)nc2nc3ccccc3nc21	H69AR growth 86K 34
O=C1c2cccc3c([N+](=O)[O-])ccc(c23)C(=O)N1c1ccccn1	PTEN del growth 1.4, bCat KO growth 1.6 (no result: Lung fibro prol, H69AR growth 86K, HUVEC prolif 384)
O=C(CC12CC3CC(CC(C3)C1)C2)N1CCN(S(=O)(=O)c2cccs2)CC1	none (no result: Lung fibro prol, H69AR growth 86K, HUVEC prolif 384)
O=S(=O)(NC1CC1)c1ccc(S(=O)(=O)N(Cc2ccccn2)C2CCCC2)cc1	none
COc1ccc(OC)c(NC(=O)CCNS(=O)(=O)c2ccc3c(c2)oc(=O)n3C)c1	none (no result: Lung fibro prol, H69AR growth 86K, HUVEC prolif 384)
N=c1c2c(-c3ccccc3)c(-c3ccccc3)n(Cc3ccccc3)c2ncn1CCCn1ccnc1	PTEN del growth 2.0, Lung fibro prol 2.4, bCat KO growth 1.2, H69AR growth 86K -0.2, HUVEC prolif 384 2.3
c1ccc(-c2nc(NCc3cccnc3)c3oc4ccccc4c3n2)cc1	H69AR growth 86K 38
COC(=O)CSC1=C(C#N)C(=O)NC(c2ccccc2)S1 (centres undefined)	Lung fibro prol 7.4, H69AR growth 86K 1.3, HUVEC prolif 384 28
Cc1ccc(S(=O)(=O)Oc2ccccc2/C=N/NC(=O)c2c(Cl)cnn2C)cc1	H69AR growth 86K 33.3
CCc1ccc(-c2nc(CN3CCC(C(=O)NCCN(CC)c4ccccc4)CC3)c(C)o2)cc1	PTEN del growth 1.7, Lung fibro prol 17, bCat KO growth 1.9, H69AR growth 86K 1.6, HUVEC prolif 384 2.3
CCN(CC)c1ccc(NC(=O)c2ccco2)c(C)c1	none
COc1cccc(-c2nc(CS(=O)CC(=O)NC3CC3)c(C)o2)c1 (centres undefined)	none
CCN(CC)c1ccc(NC(=O)c2cccc(F)c2)c(C)c1	H69AR growth 86K 28
N#Cc1cc(-c2ccccc2)nc(Oc2ccccc2)n1	none (no result: Lung fibro prol, H69AR growth 86K, HUVEC prolif 384)
CCN(c1cccc(C)c1)S(=O)(=O)c1ccc2c(c1)CCN2C(C)=O	H69AR growth 86K 29
O=C(CSc1nnc(COc2ccccc2)n1Cc1ccco1)c1ccc(F)cc1	H69AR growth 86K 38.9
O=C(c1ccc2c3c(cccc13)C(=O)N(O)C2=O)N1CCCCC1	H69AR growth 86K 25
COC(=O)c1ccc2c(=O)[nH]c(CN3c4ccccc4CC3C)nc2c1 (centres undefined)	none
N#C/C(=C\c1ccc([N+](=O)[O-])o1)c1nc2ccccc2[nH]1	PTEN del growth 0.6, bCat KO growth 0.7 (no result: Lung fibro prol, H69AR growth 86K, HUVEC prolif 384)
Cn1c(=O)c2c(SCC(=O)N3CCCc4ccccc43)nc(CC(C)(C)C)nc2n(C)c1=O	bCat KO growth 4.8, H69AR growth 86K 30
CCOc1ccccc1C1C(C(=O)OC)=C(N)OC2=C1C(=O)CCC2 (centres undefined)	none
CN(C)c1ccc(-c2nnn(CC(=O)Nc3ccccc3N3CCOCC3)n2)cc1	none
Cc1cc(C)c(OCCCCCNCCO)c(C)c1	none
COC(=O)CSc1nc2ccc(NC(=O)CSc3nnnn3Cc3ccccc3)cc2s1	Lung fibro prol 31
Brc1ccc(OCc2nc(-c3ccccn3)n[nH]2)cc1	none
O=C(CN1C(=O)c2cccc3cccc(c23)C1=O)N1CCN(c2ccccn2)CC1	none (no result: Lung fibro prol, H69AR growth 86K, HUVEC prolif 384)
O=S(=O)(Nc1cccc2cn[nH]c12)c1ccc(F)cc1	none
Cn1c(=O)c2c(nc(NCCc3ccccc3)n2Cc2ccc(F)cc2)n(C)c1=O	none
Cc1ccc(C(C(=O)NCc2ccco2)N(C(=O)CNC(=O)c2cccs2)c2ccc(C)cc2C)cc1 (centres undefined)	none (no result: Lung fibro prol, H69AR growth 86K, HUVEC prolif 384)
CN(C)CCCNC(=O)c1ccccn1	none
